Assay outcomes (PubChem)
Ecoli tolC: growth inhibitors of E. coli tolC mutant, primary screen, strain BW25113 ΔtolC::kan, 384-well. OD615. growth inhibition, % at 10 µM (by protocol). 65,000 compounds, 2.2% hits;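 active means growth inhibition at or above a cutoff equal to the mean over every tested compound plus 3 SD, cut at about 60% in these data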;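 further: growth measured after 20 h incubation at 37 °C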
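test system = E. coli BW25113 ΔtolC::kan bacteria | medium = LB with kanamycin 50 µg/mL | signal = OD at 615 nm | schedule = 37 °C, 20 h exposure | evaluation = % inhibition of E. coli growth | compound dosing = one dose of 10 µM final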
PostGolgi yeast: phenotypic screen on post-Golgi transport, primary screen; post-Golgi transport phenotypic cell assay; AID 739, 2007; 98,000 compounds, 0.9% hits; inhibition, % at 10 µM;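 further: yeast cells grown in 1536-well plates; yeast grown about 18 h at 30C before absorbance read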
PLAP activator: PLAP enzyme activators, biochemical, luminescence, HTS. purified PLAP enzyme, luminescent substrate read-out; stronger effect = higher value. Alkaline phosphatase, placental type (Homo sapiens), P05187. activation fold at 20 µM. 96,000 compounds, 1.2% hits; in the data active means activation fold above about 2
Target sequence (P05187 whole entry, looked up): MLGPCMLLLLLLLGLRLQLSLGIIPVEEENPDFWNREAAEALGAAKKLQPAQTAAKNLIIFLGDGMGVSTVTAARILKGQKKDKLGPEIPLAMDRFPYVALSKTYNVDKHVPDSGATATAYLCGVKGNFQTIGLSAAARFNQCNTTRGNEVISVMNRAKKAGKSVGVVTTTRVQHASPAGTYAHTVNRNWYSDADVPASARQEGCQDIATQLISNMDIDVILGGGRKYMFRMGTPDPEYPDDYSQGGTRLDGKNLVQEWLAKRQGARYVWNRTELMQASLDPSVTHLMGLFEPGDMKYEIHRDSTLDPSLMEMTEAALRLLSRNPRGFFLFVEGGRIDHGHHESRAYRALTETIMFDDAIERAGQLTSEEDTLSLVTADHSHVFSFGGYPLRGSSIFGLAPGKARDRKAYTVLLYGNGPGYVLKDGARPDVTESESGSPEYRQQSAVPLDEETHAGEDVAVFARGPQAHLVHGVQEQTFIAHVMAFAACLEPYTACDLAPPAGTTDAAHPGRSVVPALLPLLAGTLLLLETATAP
Ecoli WT expand: growth inhibitors of wild-type E. coli, primary screen, strain BW25113, expanded library, OD600. OD600 absorbance. growth inhibition, % at 100 µM. 98,000 compounds, 0.15% hits;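 active means growth inhibition above about 50% at one test dose, limit read from the data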;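 further: growth measured after 20 h incubation at 37 °C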
PostGolgi ctrl: growth inhibition of yeast control strain, primary screen, counter-screen for post-Golgi transport modulator project; 98,000 compounds, 5% hits; AID 738, 2007; efflux-deficient yeast background strain, growth absorbance A615, 16 h; inhibition, % at 10 µM
* marks the source's active call; other numbers are inactive results; nt = no result shown. Most compounds without a hit are left out; they make up all but 7.2% or so of the library. Unless noted, no stated cut-off is given here; in the data, active means inhibition above about 30%; inactive means the rest.

SMILES	Ecoli tolC	PostGolgi yeast	PLAP activator	Ecoli WT expand	PostGolgi ctrl
CN(c1ccc(C(=O)N2CCN(Cc3ccc4c(c3)OCO4)CC2)cc1)S(=O)(=O)c1ccccc1	nt	-5	1.9	-11	1
CCn1c(C(=O)N2CCCC(C(=O)O)C2)cc2sccc21 (stereo not drawn)	-14	nt	nt	nt	nt
CCC(=O)NC(=S)NNC(=O)c1ccc(OC)cc1	nt	4	nt	75*	14
Cc1ccc(CNC(=O)c2sccc2-n2cccc2)cc1	26	16	0.6	11	30*
COc1cccc(C2c3c(-c4ccccc4)n[nH]c3C(=O)N2c2ccc(C(=O)O)cc2)c1 (stereo not drawn)	nt	6	1	0	5
CCOc1ccccc1COC(=O)c1cccc(-n2cnnn2)c1	8	19	0.7	-2	16
Cc1cc(N2CCN(C(=O)c3ccco3)CC2)n2nc(-c3cccc(Cl)c3)cc2n1	9	7	1.6	-13	52*
CCn1c(Sc2nc(C)nc3scc(-c4cccs4)c23)n[nH]c1=O	30	104*	1.6	8	102*
CCCCCN(C(=O)CN(C)Cc1ccc(OC)cc1OC)c1c(N)n(CCCC)c(=O)[nH]c1=O	nt	2	2.4*	6	3
OC(CN1CCN(c2ccccn2)CC1)Cn1c2ccc(Cl)cc2c2cc(Cl)ccc21 (stereo not drawn)	nt	97*	1.8	-4	97*
O=C(NCc1ccco1)c1ccc(S(=O)(=O)N2CCOCC2)cc1	nt	4	1.1	-3	9
O=C(CCCN1C(=O)c2ccccc2C1=O)N1CCc2ccccc2C1	nt	6	1.1	-3	10
Cc1ccc(SCc2[nH]nc3c2C2(C(=O)Nc4ccc([N+](=O)[O-])cc42)C(C#N)=C(N)O3)cc1 (stereo not drawn)	nt	-4	1.7	-3	36*
CCOC(=O)C1=C(CS(=O)(=O)c2ccc(F)c(C)c2)NC(=O)NC1c1ccc(O)c(O)c1 (stereo not drawn)	4	-1	1.8	4	-3
N#Cc1c(NC(=O)c2ccc(Cn3cc(Br)cn3)o2)sc2c1CCCCC2	nt	2	0.9	-18	35*
CC(C)Sc1nc(N2CCOCC2)c2c(c1C#N)CC(C)(C)SC2	39	0	0.9	-23	26
COc1ccc(C(CC(=O)O)NS(=O)(=O)c2ccc(C)cc2)cc1OC (stereo not drawn)	-18	4	1	8	-1
Cc1ncsc1C(=O)NCc1ccc(N2CCCC2=O)cc1	-16	-14	0.9	-10	3
Cc1ccc(SCCNC(=O)c2ccc(C)c([N+](=O)[O-])c2)cc1	nt	0	0.5	-2	9
O=[N+]([O-])c1ccc(Oc2ccc(F)cc2)c2ccncc12	nt	16	0.7	4	30
Cc1noc(C)c1COC(=O)c1cc(=O)[nH]c2ccccc12	6	-3	1.6	5	29
CCn1c(SCC(=O)Nc2cc(C)on2)nc2c(c1=O)SC(C)C2 (stereo not drawn)	7	7	0.8	0	21
Cc1cc(=O)[nH]c(Nc2c(C)n(C)n(-c3ccccc3)c2=O)n1	-6	-3	0.8	0	-8
Cc1cc(C)c2c(N)c3ccccc3nc2n1	nt	4	1	52*	2
CCOC(=O)N1CCN(C(=O)CN(c2ccc(Cl)c(C(F)(F)F)c2)S(C)(=O)=O)CC1	-6	0	1.6	8	3
SMILES	Ecoli tolC	PostGolgi yeast	PLAP activator	Ecoli WT expand	PostGolgi ctrl
OCCNCCCOc1ccc(Cl)cc1Br	nt	7	1.1	17	-1
CC1(C)CC2CC(C)(CN2C(=O)c2cc(-c3ccccc3O)on2)C1 (stereo not drawn)	95*	11	1.3	-10	78*
O=Cc1cc2ccccc2nc1SCc1ccc(Cl)cc1	nt	68*	0.9	-22	23
CCSc1nc2c(sc3nc(C)cc(C)c32)c(=O)[nH]1	nt	-7	1.6	3	42*
C=CCOc1c(OC)cc(Cl)cc1C1NC(=O)NC(C)=C1C(C)=O (stereo not drawn)	13	-5	0.9	2	-4
COc1cc(-c2cn(S(=O)(=O)c3cccc4nsnc34)nc2N)cc(OC)c1OC	nt	4	1.8	-3	7
CS(=O)(=O)Nc1ccc(OCc2ccccc2)cc1	-8	2	1	-1	31*
COC(=O)c1cc(-c2ccc(OC)c(OC)c2)n[nH]1	-8	-4	1.8	4	0
CCC(=O)N1CCN(c2ccc(NC(=O)c3ccc(-c4ccccc4)cc3)cc2)CC1	nt	-2	0.9	-6	-4
O=S(=O)(Nc1ccc(N2CCOCC2)cc1)c1ccc2ccccc2c1	nt	4	1.3	-14	48*
Cc1ccc(C)c(C(=O)N(Cc2nc(-c3ccc(Cl)cc3)no2)C(C)C)c1	77*	-1	1.6	-23	32*
COc1ccccc1Nc1nc(-c2cccs2)cs1	25	4	0.8	-7	52*
COc1ccc(Cn2c(SCc3ccccc3C)nc3cc(OC)c(OC)cc3c2=N)cc1	nt	-1	1.2	11	67*
Cc1ccc(C(=O)N/N=C/c2ccc([N+](=O)[O-])s2)cc1	nt	-6	1	8	7
Cc1ccc(Nc2nc(C)c(CCC(C)C)c(=O)[nH]2)cc1	15	11	1	3	19
Cc1ccc(N(C(=O)Cc2c[nH]c3ccccc23)C(C(=O)NC2CCCCC2)c2ccco2)cc1 (stereo not drawn)	nt	5	1.3	-12	20
COc1ccc(NC(=O)c2cc(-c3cc(C)cc(C)c3O)n[nH]2)cc1Cl	96*	28	1	-1	10
Cc1nc2cc(-c3cccc(Cl)c3)nn2c(N2CCN(C(=O)c3ccco3)CC2)c1C	21	nt	1.7	nt	nt
COC(=O)c1nn(-c2ccc3c(c2)OCO3)cc1O	nt	4	1	8	37*
CCn1cc(C(=O)O)c(=O)c2cc(F)c(N3CCN(C(=O)Nc4ccccc4)CC3)cc21	100*	-2	1.2	94*	-2
COc1ccc(-c2cc(C3CCN(c4cc(Cl)nc(N)n4)CC3)[nH]n2)cc1	nt	-5	1.3	-10	42*
CCOC(=O)C1(N(CC)CC)Sc2cc(C)ccc2NC1=O (stereo not drawn)	72*	-7	1.2	6	18
CCCCCCCCCOC(=O)C(CC(=O)O)N1CCOCC1 (stereo not drawn)	nt	4	2*	-4	0
COc1ccc(S(=O)(=O)N(CC(=O)N2CCOCC2)Cc2ccccc2)cc1C	nt	5	2*	6	8
O=C1NN=C(c2ccc(Cl)cc2)CC1c1cccc(Cl)c1 (stereo not drawn)	nt	12	1.3	6	46*
SMILES	Ecoli tolC	PostGolgi yeast	PLAP activator	Ecoli WT expand	PostGolgi ctrl
CCOC(=O)N1CCc2c(sc(NC(C)=O)c2C(N)=O)C1	-8	nt	nt	nt	nt
CCc1cc2c(SCC(=O)c3ccc(Cl)s3)ncnc2s1	nt	-4	0.5	-4	36*
CCOC(=O)C1CCCN(CC(=O)Nc2c(C(=O)OC)[nH]c3ccc(Br)cc23)C1 (stereo not drawn)	58	1	1.5	-7	56*
CCOC(=O)N1CCN(C(=O)CS(=O)(=O)c2cn(Cc3ccc(F)cc3)c3ccccc23)CC1	11	nt	nt	nt	nt
O=C(CN1C(=O)C2C3C=CC(C3)C2C1=O)Nc1nc2ccccc2[nH]1 (stereo not drawn)	nt	0	1.8	0	1
Cc1nn(-c2ccccc2)c(C)c1/C=N/NC(=O)c1cc(C23CC4CC(CC(C4)C2)C3)[nH]n1	nt	-2	1.4	-8	60*
